Data as given in PubChem BioAssay AID624466 (The Scripps Research Institute Molecular Screening Center, 2012).
The whole screen tested about 360,000 compounds, of which about 5,400 (1.5%) were called active. This excerpt belongs to a sample that is enriched for actives. Unmarked numbers belong to inactive results.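 Rule for the calls: active = inhibition above a per-plate cutoff, the mean inhibition of test compounds on that plate plus 3 SD (cut at about 49% in these data); inactive = the rest.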

Target: Trace amine-associated receptor 1 (Homo sapiens) (UniProt Q96RJ0)
Sequence (Q96RJ0 whole entry, looked up): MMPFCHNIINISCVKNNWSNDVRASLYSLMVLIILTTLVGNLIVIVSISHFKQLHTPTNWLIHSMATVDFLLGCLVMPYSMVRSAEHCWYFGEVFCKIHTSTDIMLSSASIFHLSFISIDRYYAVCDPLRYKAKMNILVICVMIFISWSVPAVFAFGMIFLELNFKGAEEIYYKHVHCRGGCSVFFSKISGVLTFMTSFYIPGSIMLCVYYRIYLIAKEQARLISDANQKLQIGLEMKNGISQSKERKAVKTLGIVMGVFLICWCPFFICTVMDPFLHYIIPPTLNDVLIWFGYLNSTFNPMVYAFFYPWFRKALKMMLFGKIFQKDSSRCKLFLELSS
Assay: blockers of beta-PEA-driven TAAR1 calcium signal – Fluo-8 calcium fluorescence, CHO RD-HGA16 cells, primary screen (AID 624466);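 note: 0% = DMSO plus EC80 beta-PEA response and 100% = DMSO alone without agonist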
Settings: CHO RD-HGA16 TAAR1, Fluo-8 calcium fluorescence, antagonist; at 3 µM; hits give high values
Summary of the method: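 Test system: CHO RD-HGA16 cells bearing hTAAR1 | Reagent: β-PEA, EC80 | Compound dosing: 3 µM, single point | Schedule: Dye loading 75 min at 37 °C, then 30 min room temperature | Signal: Calcium fluorescence with Fluo-8 | Evaluation: Percent inhibition of PEA-evoked calcium signal, max/basal emission ratio | Control set: DMSO-only wells and EC80 β-PEA-stimulated wells | Repeats: Singlicate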

Going from `Cc1cccc(N2CCN(Cc3nc(C4CC4)no3)CC2)n1` to `Cc1cccc(-c2nc3ccc(C(=O)NCCN4CCN(C)CC4)cc3nc2-c2cccc(C)c2)c1`, the inhibition rises from -31.7% to -13.7%.

Going from `Cc1cc(OC(=O)NCCc2ccc(F)cc2)ccc1F` to `CCOc1ccc(S(=O)(=O)NCCC(=O)NNC(=O)c2ccc(F)cc2)cc1`, the inhibition falls from -10.5% to -12%.

First: CC(C)CNc1cccc2c1S(=O)(=O)N[C@H](CC(C)C)CO2
Second: CNC(=O)c1[nH]cnc1C(=O)N[C@@H](CC(C)C)C(=O)OCc1ccccc1
The inhibition of the first is lower: -8.78% for the first, 23.5% for the second.

Going from `COc1ccc(NC(=O)COC(=O)Cn2c(C)nc3ccccc32)cc1OC` to `COc1ccccc1NC(=O)/C=C/C(N)=O`, the inhibition falls from 13.9% to -1.16%.

Going from `Cc1ccc(-c2nnc(SCC(=O)N/N=C/c3cccs3)n2-c2ccc(C)cc2)cc1` to `COc1ccccc1Cc1c(-c2ccc(F)cc2)nc2ccc(C)cn12`, the inhibition falls from 7.24% to -18.1%.

Compared with `Cc1[nH]c2ccccc2c1C(=O)c1cc([C@H](NC(=O)OC(C)(C)C)C(C)C)sc1N`, `C[C@H](NC(=O)c1nc[nH]c1C(=O)NCC(=O)OC(C)(C)C)c1ccccc1` is higher in inhibition: -5.4% for the first, -2.15% for the second.

Going from `O=C(CSc1nc2ccccc2c(=O)n1CCCO)N1CCc2ccccc21` to `C=CCn1c(=O)c2ccccc2n2c(SCC(=O)N3CCCc4ccccc43)nnc12`, the inhibition rises from -4.55% to 5.64%.

Compared with `COc1ccc(NS(=O)(=O)c2ccc(N3CCOCC3)c(NC(=O)/C=C/C(=O)O)c2)cc1`, `O=C(Nc1ccccc1N1CCOCC1)c1ccc(OCc2cscn2)cc1` is higher in inhibition: -2.93% for the first, 29.3% for the second.

First: CC(C)(C)OC(=O)NCCCCCNC(=O)c1[nH]cnc1C(=O)Nc1nccs1
Second: C[C@H](NC(=O)c1nc[nH]c1C(=O)N[C@@H](C)C(=O)OC(C)(C)C)C(=O)OC(C)(C)C
The inhibition of the first is higher: 38.9% for the first, 0.46% for the second.

Compared with `O=C(Nc1ccon1)c1nc[nH]c1C(=O)NCc1ccccc1`, `O=C(Nc1cc(Br)ccc1F)c1nc[nH]c1C(=O)NCc1ccccc1` is lower in inhibition: -5.83% for the first, -18.3% for the second.

Compared with `CC(C)(C)OC(=O)N1CCC(NC(=O)c2[nH]cnc2C(=O)N[C@@H](Cc2ccccc2)C(=O)OCc2ccccc2)CC1`, `O=C(N[C@@H](Cc1ccccc1)C(=O)OCc1ccccc1)c1nc[nH]c1C(=O)N[C@@H](Cc1ccccc1)C(=O)OCc1ccccc1` is lower in inhibition: 35.6% for the first, 15.8% for the second.

Compared with `CN(CCc1ccccn1)C1CCCN(S(=O)(=O)c2ccccc2Cl)C1` (configuration not stated), `CCCCC[C@H](C)N1C[C@@H](COCc2ccccc2)Oc2cc(N3CC[C@@H](N(C)C)C3)ccc2S1(=O)=O` is higher in inhibition: -19.7% for the first, -6.02% for the second.

First: O=C(NCc1ccccc1)[C@H]1CCCN1C(=O)[C@H]1CCCN1C(=O)N1CCOCC1
Second: O=C(NCc1ccccc1)C(c1ccc(F)cc1)N1CCN(C(=O)C2CCCO2)CC1 (configuration not stated)
The inhibition of the first is higher: 15.4% for the first, -21.5% for the second.

First: CCCCn1nnnc1C(c1cc2ccccc2o1)N(C)Cc1ccc(Cl)c(Cl)c1 (configuration not stated)
Second: O=C(NCCN1CCOCC1)c1ccc2c(c1)N(Cc1cccc(Cl)c1)C(=O)c1ccccc1S2(=O)=O
The inhibition of the first is lower: -19.1% for the first, -0.54% for the second.

Compared with `CC(C)[C@H]1COCCS(=O)(=O)N1Cc1ccccc1-c1cccc2c1sc1ccccc12`, `COC(=O)C1=C(C)N(Cc2cccc(C(F)(F)F)c2)C(=NCc2ccccc2)NC1c1ccc(Cl)cc1` (configuration not stated) is higher in inhibition: -54.8% for the first, 46% for the second.

First: Nc1nc(CC(=O)CSc2ccc(Cl)cc2)nc(Nc2ccc(F)cc2)n1
Second: Cc1ccc(C(=O)N/C(=C\c2ccc(F)cc2)C(=O)NCCN2CCOCC2)cc1
The inhibition of the first is lower: -2.27% for the first, 0.72% for the second.

Compared with `C=CCC[C@@H](CCCCC)OC(=O)/C=C/[C@@H](O)[C@H](O)C[C@H](O)CC=C`, `Nc1ncnc2c1ncn2[C@@H]1O[C@H](C(=O)N[C@@H](CCc2ccccc2)C(=O)NCC(=O)N2CCOCC2)[C@@H](O)[C@H]1O` is higher in inhibition: -5.68% for the first, 8.4% for the second.

Compared with `Cc1nc(NC(=O)C(C)(C)C)sc1[N+](=O)[O-]`, `COC(=O)[C@]12C[C@H](CC(=O)NCc3ccccc3)C(=O)N(CCC3=CCCCC3)C1=C[C@H](C(C)(C)C)O[C@@H]2C` is lower in inhibition: -6.34% for the first, -44.8% for the second.

Compared with `Cc1ccc(C(=O)N2CC(=O)Nc3ccccc32)o1`, `O=C(NCCN1CCOCC1)/C(=C/c1ccc(F)cc1)NC(=O)c1ccccc1` is higher in inhibition: -3.59% for the first, 1.45% for the second.

First: COc1cccc(-c2cc(CNC(=O)[C@@H](Cc3ccccc3)NC(=O)[C@H]3O[C@@H](n4cnc(C(N)=O)n4)[C@H](O)[C@@H]3O)no2)c1
Second: Cc1ccc(C2NC(C(=O)O)CS2)cc1 (configuration not stated)
The inhibition of the first is lower: -23.1% for the first, -13.1% for the second.

First: C=C1C(=O)OC2C1CCC(C)=CCCC1(C)OC21 (configuration not stated)
Second: O=C1/C(=C\c2ccc([N+](=O)[O-])cc2)CS(=O)(=O)C/C1=C/c1ccc([N+](=O)[O-])cc1
The inhibition of the first is lower: -17.7% for the first, 36.7% for the second.

With `Cc1nc2ccccc2n1CC(=O)N/N=C/c1cccs1` the inhibition was 56.9% (active).
`Cn1c(SCC(=O)N2CCCc3ccccc32)nc2ccccc2c1=O` was tested, and the inhibition was 59.3% (active).
In the case of `COC(=O)c1sc(-c2ccc(C(C)(C)C)cc2)cc1NC(=O)/C=C/C(=O)O`, the inhibition is reported as 69.3% (active).
`C[C@H](NC(=O)c1nc[nH]c1C(=O)NCC(=O)OC(C)(C)C)C(=O)OCc1ccccc1` was tested, and the inhibition was 60.9% (active).
In the case of `CC(C)(C)OC(=O)NCCCCCNC(=O)c1nc[nH]c1C(=O)NCc1ccccc1`, the inhibition is reported as 60% (active).
With `CC(C)(C)OC(=O)CNC(=O)c1[nH]cnc1C(=O)N[C@@H](Cc1ccccc1)C(=O)OCc1ccccc1` the inhibition was 51.3% (active).
For `Cc1cccc(NC(=O)c2nc[nH]c2C(=O)NCC(=O)OCc2ccccc2)c1`, the inhibition was 64% (active).
`CCN1CCN(CCNC(=O)c2ccc(/C=C3/Sc4ccccc4N(Cc4cccc(C)c4)C3=O)cc2)CC1` was tested, and the inhibition was 61.5% (active).
For `O=C(NCCN1CCOCC1)c1ccc(/C=C2\Sc3ccccc3N(Cc3ccc(F)cc3)C2=O)cc1`, the inhibition was 70.2% (active).
In the case of `CC(C)OCCCNc1ncnc2c1[nH]c1ccc(F)cc12`, the inhibition is reported as 51.5% (active).
